# Source: PubChem BioAssay
# ATG4B inh: ATG4B protease inhibitors, primary screen, biochemical, fluorescence, uHTS; Cysteine protease ATG4B (Homo sapiens), Q9Y4P1; inhibition, % at 8.33 µM; ATG4B cleavage of LC3-PLA2, NBD-HPC fluorescence, 1 h; 0.51% of 340,000 active
# Target sequence (Q9Y4P1 whole entry, looked up): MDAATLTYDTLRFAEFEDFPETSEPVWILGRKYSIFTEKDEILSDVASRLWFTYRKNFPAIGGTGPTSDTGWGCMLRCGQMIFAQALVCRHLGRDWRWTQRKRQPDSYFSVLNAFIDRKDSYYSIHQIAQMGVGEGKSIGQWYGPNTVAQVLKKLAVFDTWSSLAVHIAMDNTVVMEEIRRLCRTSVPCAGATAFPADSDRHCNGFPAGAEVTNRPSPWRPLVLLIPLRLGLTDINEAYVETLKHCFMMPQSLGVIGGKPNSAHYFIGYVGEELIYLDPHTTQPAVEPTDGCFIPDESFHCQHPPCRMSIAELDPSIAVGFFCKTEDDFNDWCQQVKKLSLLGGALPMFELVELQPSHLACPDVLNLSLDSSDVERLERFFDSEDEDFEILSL
# SENP1 FRET inh: human SENP1 catalytic domain inhibitors, primary screen, biochemical, FRET, uHTS | Sentrin-specific protease 1 (Homo sapiens), Q9P0U3 | recombinant SENP1 catalytic domain, CyPet-SUMO1-YPet FRET cleavage | inhibition, % at 10 µM | 0.21% of 360,000 active | AID 624204, 2012;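 active means inhibition at least 30% at 10 µM, raw YFP signal under a set limit, fluorescence ratio 0.5 to 1.5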;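 further: 0% = enzyme with DMSO and 100% = no enzyme wells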
# Target sequence (Q9P0U3 419-644 limits assumed): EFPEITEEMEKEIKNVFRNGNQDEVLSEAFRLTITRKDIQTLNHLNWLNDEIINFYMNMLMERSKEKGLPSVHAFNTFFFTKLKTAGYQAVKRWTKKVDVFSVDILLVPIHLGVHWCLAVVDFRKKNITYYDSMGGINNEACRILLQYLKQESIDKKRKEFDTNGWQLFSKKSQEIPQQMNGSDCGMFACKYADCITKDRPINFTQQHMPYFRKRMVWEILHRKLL
#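 Controls: no-enzyme wells low, DMSO-plus-enzyme wells high control. Test system: human recombinant His6-tagged SENP1 catalytic domain enzyme. Reagent: SFCypet-SUMO1-SFYpet FRET protein substrate, 25 nM final. Doses: one dose per compound, 10 µM, 0.5% DMSO. Detection: FRET, CFP and YFP emission. Timing: 50 min reaction at room temperature.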
# HNF4A DNA FP: change in binding of human HNF4A to DNA, primary screen, biochemical, fluorescence polarization, FITC-DNA; Hepatocyte nuclear factor 4-alpha (Homo sapiens), P41235; 1 h; activity change, % at 10 µM; 0.3% of 360,000 active; in the data active means activity change above about 30%, passing the limit was not always enough
# Rpn11 block: Rpn11 (PSMD14) deubiquitinase inhibitors, primary screen, biochemical, fluorescence polarization, uHTS. 26S proteasome non-ATPase regulatory subunit 14 (Homo sapiens), O00487. human 26S proteasome, Ub4-pepOG fluorescence polarization; 20S core pre-blocked with epoxomicin. inhibition, % at 20 µM. 0.59% of 360,000 active. AID 588493, 2011;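 active means inhibition at 20 µM, scaled to each plate's controls, above about 33%, limit read from the data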
# CSN deneddyl inh: inhibitors of CSN-mediated cullin deneddylation, primary screen, biochemical, fluorescence polarization, uHTS; Purified CSN, SCF-Nedd8-OG deneddylation; inhibition, % at 12.5 µM; 0.38% of 360,000 active; AID 651999, 2013;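 active means pattern-corrected inhibition above about 35%, with an unprinted fluorescence ratio check between 0.5 and 1.5, limit read from the data, passing the limit was not always enough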;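 further: 0% = enzyme with substrate and 100% = substrate without enzyme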
#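 Assay system: purified human Csn5 enzyme expressed in HEK293T cells; Input: 0.24 nM Csn5 enzyme, final concentration; Reagent: 10 nM SCFSkp2-Nedd8OG; Compound dosing: 12.5 µM single point; Times: reaction 90 min, room temperature; Technique: fluorescence polarization readout.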
# TPT1 inhibitor: Candida albicans TPT1 enzyme inhibitors, primary screen, biochemical, fluorescence polarization; AID 1962, 2009; recombinant caTPT1, FP RNA substrate dephosphorylation; 0.81% of 300,000 active; inhibition, % at 5 µM;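 active means inhibition above the mean of all tested compounds plus 3 SD, set per screening campaign, cut at about 24% in these data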;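 further: plate controls were DMSO alone for no effect and ferristatin control at 100 nM for full effect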
# Rpn11 confirm: Rpn11 (PSMD14) deubiquitinase inhibitors, confirmation, biochemical, fluorescence polarization, single concentration. shares compounds with Rpn11 block. purified human 26S proteasome, Ub4-pepOG fluorescence polarization; proteasome pretreated with epoxomicin. inhibition, % at 20 µM. 29% of 1,900 active. AID 602318, 2012
# MMP-2 counter: MMP-2 enzyme inhibition, confirmation, counter-screen for RPN11 inhibitor project, biochemical, fluorescence, single concentration | AID 602330, 2012 | shares compounds with Rpn11 block | 4% of 1,900 active | inhibition, % at 20 µM | recombinant MMP-2, FRET peptide cleavage fluorescence;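 further: human MMP-2 activated beforehand with APMA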
# Thrombin FP: bovine thrombin protease inhibition, confirmation, counter-screen for Rpn11 inhibitor project, biochemical, fluorescence polarization, single concentration; shares compounds with Rpn11 block; bovine thrombin cleavage of Ub4-pepOG; inhibition, % at 20 µM; 13% of 1,900 active;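 active means mean inhibition at least 40% at 20 µM, or signal 3 deviations below plate average, so some actives read negative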;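 further: plate controls were thrombin with DMSO for no effect and buffer wells lacking thrombin for full effect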
# * marks the source's active call; other numbers are inactive results; / = no result shown. A selection: hits, their analogues and other compounds. The true share with any hit is near 2%. Unless noted, no stated cut-off is given here; in the data, active means inhibition above about 40%; inactive means the rest.
SMILES,ATG4B inh,SENP1 FRET inh,HNF4A DNA FP,Rpn11 block,CSN deneddyl inh,TPT1 inhibitor,Rpn11 confirm,MMP-2 counter,Thrombin FP
CC1Cc2ccccc2N1C(=O)CSc1nc2ccccc2s1 (stereo not given),10,2,0,4,-1,-3,/,/,/
O=C1CCCN1CCCNc1nc2c(S(=O)(=O)c3ccccc3)nnn2c2ccc(Cl)cc12,-7,-2,5,44*,6,3,-6,-8,12
CCCCN1CCCCC1(C)C(=O)NCc1cccc(OC)c1 (stereo not given),/,-11,1,2,-1,/,/,/,/
COc1ccc(/C=C/C(=O)NCCCc2ccccc2)cc1,6,2,-1,3,-10,1,/,/,/
Cn1c(=O)c([N+](=O)[O-])c(NCC2CCCO2)c2ccccc21 (stereo not given),-17,-1,-5,-3,0,-5,/,/,/
CCOC(CCn1c(SCc2ccc([N+](=O)[O-])cc2)nc2ccccc2c1=O)OCC,16,0,-3,4,1,0,/,/,/
COC(=O)CCC(=O)N1CCCC(N2CCN(c3ccc(OC)cc3)CC2)C1 (stereo not given),-1,-1,8,55*,-1,2,0,-55,-1
COc1ccc2[nH]c3c(c2c1)CCN1C(=O)C(CC(=O)NCCc2ccccn2)C[C@H](C(=O)N2CCOCC2)[C@@]31CCC1CCCC1 (stereo not given in full),/,-2,-1,-2,-6,/,/,/,/
O=C(COC(=O)c1ccccc1Nc1ccccc1)NCc1ccccc1,1,-1,-5,-6,-2,0,/,/,/
Cc1c(Cl)cnc(NC(=O)COC(=O)[C@H](C)NC(=O)c2ccccc2)c1Cl,8,-3,-2,-3,1,/,/,/,/
Cc1cc(SCc2ccc(Cl)cc2Cl)nc(=O)[nH]1,-1,-48,12,52*,10,11,37,-9,30
CSc1ccc(/C=C2\C(=N)N3N=C(CC(=O)N4CCCCC4)SC3=NC2=O)cc1,15,1,17,52*,2,12,30,13,11
COc1ccc2nc(SCC(=O)Nc3ccc(S(=O)(=O)N4CCCC4)cc3)c(C#N)cc2c1,-11,-67,18,40*,10,1,21,-35,3
Cc1[nH]n(-c2ccccc2)c(=O)c1/C=N/N(c1ccccc1)c1ccccc1,5,1,-5,11,3,-2,/,/,/
O=C(N/N=C/c1ccc(Cl)cc1Cl)c1ccc2nc[nH]c2c1,-10,5,0,62*,2,1,63*,-38,37
CCOC(=O)CC(=O)CSc1nc2ccc(C)cc2cc1C#N,-17,-28,5,18,4,10,/,/,/
C=CCn1c(CCC(=O)O)ccc1-c1ccc(OC)cc1,-5,-66,2,38*,3,8,9,2,-3
CCCCOc1nc2ccccc2nc1C(C#N)C(=O)NC1CCCCC1 (stereo not given),2,-19,0,56*,14,-4,-3,-23,-5
COC(=O)c1ccc(Nc2nc(-c3ccncc3)nc3ccccc23)cc1,-7,1,4,112*,3,-3,33,-30,5
Cc1c(C(=O)O)sc2nc(CSc3nnc(-c4ccc(F)cc4)n3C)[nH]c(=O)c12,-16,-3,-5,4,-4,1,/,/,/
O=C(C[C@H]1C[C@H](C(=O)N2CCCCC2)[C@@]2(CCc3ccccc3)c3[nH]c4cc(-c5ccco5)ccc4c3CCN2C1=O)NCCC1=CCCCC1,2,-69,20,56*,14,/,-7,6,-12
Cc1ccccc1C(=O)N1CCC(C(N)=O)CC1,-4,-2,-2,35*,-3,-2,2,-31,5
CC(=O)c1c(C)[nH]c(C(=O)COC(=O)c2ccc3c(=O)n4c(nc3c2)CCC4)c1C,-7,-13,1,-3,-11,3,/,/,/
COc1cc(/C=N/Nc2ccc([N+](=O)[O-])cc2S(=O)(=O)N2CCOCC2)cc(OC)c1OC,-12,-28,3,44*,4,1,-5,-4,-16
CCC(C)(C)NC(=O)C(c1ccccc1Cl)N(Cc1cccnc1)C(=O)CCC(=O)Nc1cc(C)on1 (stereo not given),-5,-1,-1,-1,-1,-5,/,/,/
SMILES,ATG4B inh,SENP1 FRET inh,HNF4A DNA FP,Rpn11 block,CSN deneddyl inh,TPT1 inhibitor,Rpn11 confirm,MMP-2 counter,Thrombin FP
Cc1ccccc1NC(=O)COc1coc(CN2CCCc3ccccc32)cc1=O,7,-6,-4,-6,-2,0,/,/,/
CCc1ccc(-c2cc(C(=O)N/N=C/c3ccccn3)[nH]n2)cc1,-13,-4,5,2,2,0,/,/,/
COc1ccc(N2CCN(C(=O)Cc3ccc(S(=O)(=O)N4CCOCC4)s3)CC2)cc1,-2,5,6,48*,6,15,12,33,2
O=C(c1[nH]c(C(F)(F)F)nc1-c1ccccc1)N1CCN(c2ccncc2)CC1,/,3,0,7,2,/,/,/,/
CC(C)Cn1c(N)c(C(=O)COC(=O)c2cc(-c3ccco3)nc3ccccc23)c(=O)n(C)c1=O,-2,-29,0,41*,32,16,4,-37,10
COc1ccc(C(=O)Nc2nnc([C@@H]3C[C@H](O)[C@@H](CO)O3)s2)cc1,/,1,3,4,-1,/,/,/,/
CCN1CCc2nc(NC(=O)C(c3ccccc3)c3ccccc3)sc2C1,-7,-27,6,43*,5,19,10,-19,-3
